Measurements published in ChEMBL document CHEMBL1159328, “Cyclotheonamide E4 and E5, new potent tryptase inhibitors from an Ircinia species of sponge” (J Nat Prod, 2002).
*1 amine or outer side, *2 acyl side, *3 side chain or, on linkers, in order; H or OH if unused. Where a SMILES comes first, the peptide text is derived from it. Bridges are numbered along the chain shown (N, C = ends). [ ]: non-standard residue; d: D form. The star is where a group is joined. Arg(ψCOCO) = N=C(N)NCCC[C@H](N[*:1])C(=O)C(=O)[*:2]; X1 = O=C(/C=C/[C@H](Cc1ccc(O)cc1)N[*:1])[*:2]; aIle = CC[C@@H](C)[C@H](N)C(=O)O; Dap = NC[C@H](N)C(=O)O; PhAc = O=C(Cc1ccccc1)*

Key:
[1] = Inhibition of human tryptase in human cultured mast cell lysate
Outline: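 Tryptase source: lysate (detergent/hypotonic buffer) of umbilical cord blood-derived human mast cells, ≥12 weeks in culture with SCF and IL-6, 100% pure; 8 × 10³ cell equiv/mL lysate. Preincubated 10 min at 37 °C with varied inhibitor. Substrate: 0.2 mM tosyl-Gly-Pro-Arg-pNA, Tris pH 8.0 buffer; 30 min at 37 °C; A405.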

[2] = Inhibition of mouse tryptase in mouse bone marrow mast cell lysate
Outline: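 Lysate (detergent/hypotonic buffer) of CBA/J mouse femoral bone marrow cells cultured 5 weeks with mouse IL-3 (>99% mast cells), used at 8 × 10⁴ cell equiv/mL as tryptase source. 10 min 37 °C preincubation with varied inhibitor levels. Then 0.2 mM tosyl-Gly-Pro-Arg-pNA in Tris pH 8.0 buffer, 30 min 37 °C; absorbance at 405 nm.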

[3] = molecular target: Prothrombin (Homo sapiens, UniProt P00734); assay: Inhibition of human thrombin
Outline: (§1)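 Purified enzyme, preincubated 10 min at 37 °C with a range of inhibitor concentrations. Substrate: 0.2 mM N-p-tosyl-Gly-Pro-Arg p-nitroanilide, in 0.1 M Tris pH 8.0 with 1 mM CaCl2, 1 mM MgCl2, 1 M glycerol and 0.1% Triton X. Then 30 min at 37 °C; absorbance read at 405 nm.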

[4] = Inhibition of bovine trypsin; parameters: species or system Bos taurus; outline: as §1

CCC(C)CC(=O)N[C@@H](C)C(=O)N[C@H]1CNC(=O)/C=C/[C@H](Cc2ccc(O)c(O)c2)NC(=O)[C@H]([C@H](C)CC)NC(=O)C(=O)[C@H](CCCNC(=N)N)NC(=O)[C@@H]2CCCN2C1=O (some centres not stated) [CYCLOTHEONAMIDE E5]
IC50 [1]: 84.7 nM | IC50 [2]: 54.1 nM | IC50 [3]: 67.9 nM | IC50 [4]: 37.3 nM

CCC(C)CC(=O)N[C@@H](C)C(=O)N[C@H]1CNC(=O)/C=C/[C@H](Cc2ccc(O)cc2)NC(=O)[C@H]([C@H](C)CC)NC(=O)C(=O)[C@H](CCCNC(=N)N)NC(=O)[C@@H]2CCCN2C1=O (some centres not stated) [CYCLOTHEONAMIDE E4]
IC50 [1]: 5.1 nM | IC50 [2]: 6.5 nM | IC50 [3]: 7.4 nM | IC50 [4]: 5.9 nM

CC[C@@H](C)[C@@H]1NC(=O)C(=O)[C@H](CCCNC(=N)N)NC(=O)[C@@H]2CCCN2C(=O)[C@@H](NC(=O)[C@H](C)NC(=O)Cc2ccccc2)CNC(=O)/C=C/[C@H](Cc2ccc(O)cc2)NC1=O [CYCLOTHEONAMIDE E] (PhAc-A[Dap]P[Arg(ψCOCO)][aIle][X1]; lactam 2-C)
IC50 [1]: 6.9 nM | IC50 [2]: 17 nM | IC50 [3]: 16.1 nM | IC50 [4]: 10.6 nM
